From ChEMBL document CHEMBL1129968, “Synthesis, dopamine transporter affinity, dopamine uptake inhibition, and locomotor stimulant activity of 2-substituted 3 beta-phenyltropane derivatives” (J Med Chem, 1997)
pIC50, pKi: −log10 of the molar value. Where “and” joins values, the source holds several entries; their conditions need not be identical. Equal entries are not always repeated.

Key:
[1] = molecular target: T1, Sodium-dependent dopamine transporter (Rattus norvegicus, UniProt P23977); assay: Displacement of [3H]WIN-35428 from dopamine transporter (DAT) in Rat Caudate Putamen; assay type: tissue-based
Summary of the method: (§1)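 Ki is the inhibition constant derived for the unlabeled ligand. Values are the mean ± SEM of three experiments run in triplicate. Compounds were tested as HCl salts unless noted, some as fumarate salts. Data were fitted to single-site versus two-site binding models.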

[2] = organism: Mus musculus; assay: Stimulation of locomotor activity of mice; assay type: functional
Summary of the method: (§2)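 Mice given drug or saline vehicle, with horizontal activity counts recorded in 10 min periods over a 60 min session. Eight mice per dose, doses in µmol/kg. The dose-response used the first 30 min after injection. ED50 is from the dose-response, and the maximal stimulant effect and time course were also assessed.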

[3] = organism: Rattus norvegicus; assay: Values for substitution for Cocaine in rats Trained to discriminate Cocaine from saline; assay type: functional
Summary of the method: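 Read-out is the percentage of responses on the cocaine-appropriate lever, with doses in µmol/kg. Lever selection was counted unreliable below 0.02 responses/s, and a point was dropped if fewer than half of subjects met this rate. Four to six rats per point. ED50 given with 95% confidence limits.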

[4] = organism: Rattus norvegicus; assay: Compound was evaluated for inhibition of [3H]- dopamine Uptake in rat caudate - putamen tissue.; assay type: functional
Summary of the method: (§3)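 [3H]dopamine uptake into rat caudate-putamen tissue. IC50 values are the mean ± SEM of three experiments, each run in triplicate. Compounds were tested as HCl salts unless noted, some as fumarate salts.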

[5] = molecular target: T1, Sodium-dependent dopamine transporter; assay: Compound was evaluated for its ability to displace [3H]WIN-35428 from dopamine transporter in rat caudate putamen tissue; assay type: tissue-based
Summary of the method: as §1, with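 “Rat caudate-putamen tissue, displacing bound [3H]WIN 35,428. Ki” for “Ki”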

[6] = organism: Rattus norvegicus; assay: Compound was evaluated for inhibition of [3H]- dopamine uptake in rat caudate - putamen tissue.; assay type: functional; summary of the method: as §3
[7] = organism: Mus musculus; assay: Stimulation of locomotor activity of Mice; assay type: functional; summary of the method: as §2

T1 sequence (P23977 whole entry): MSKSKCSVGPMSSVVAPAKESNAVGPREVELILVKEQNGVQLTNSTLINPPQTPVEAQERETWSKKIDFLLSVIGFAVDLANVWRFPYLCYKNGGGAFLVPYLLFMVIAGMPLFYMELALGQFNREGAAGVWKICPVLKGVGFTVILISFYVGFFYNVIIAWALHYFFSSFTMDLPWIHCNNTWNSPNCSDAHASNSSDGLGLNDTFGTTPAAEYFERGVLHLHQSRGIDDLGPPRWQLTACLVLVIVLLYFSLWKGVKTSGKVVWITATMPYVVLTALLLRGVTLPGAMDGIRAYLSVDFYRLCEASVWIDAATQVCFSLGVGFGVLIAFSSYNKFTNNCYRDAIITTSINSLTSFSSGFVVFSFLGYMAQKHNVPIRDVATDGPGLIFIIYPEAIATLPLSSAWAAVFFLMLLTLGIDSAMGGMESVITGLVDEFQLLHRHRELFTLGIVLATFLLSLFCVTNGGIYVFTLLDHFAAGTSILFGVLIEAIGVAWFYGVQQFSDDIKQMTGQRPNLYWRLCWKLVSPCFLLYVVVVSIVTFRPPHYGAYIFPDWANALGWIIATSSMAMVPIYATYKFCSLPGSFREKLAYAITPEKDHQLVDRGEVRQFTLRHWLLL

| Structure (SMILES) | pKi [1] | ED50 [2] | Max effect [2] | ED50 [3] | pIC50 [4] | pKi [5] | pIC50 [6] | ED50 [7] |
| --- | --- | --- | --- | --- | --- | --- | --- | --- |
| COC(=O)/C=C/CCC1C(c2ccccc2)CC2CCC1N2C (stereo not given) | 7.70 | 9.21 µmol/kg | 17327 Counts 10min-1 | 15 µmol/kg | 6.69 | – | – | – |
| COC(=O)CCCCC1C(c2ccccc2)CC2CCC1N2C (stereo not given) | 7.52 | – | – | – | 6.89 | – | – | – |
| CN1C2CCC1C(CCC(=O)c1ccccc1)C(c1ccccc1)C2 (stereo not given) | 7.55 | – | – | – | 7.33 | – | – | – |
| CN1C2CCC1C(/C=C/CO)C(c1ccccc1)C2 (stereo not given) | – | – | – | – | – | 7.59 | 6.80 | – |
| CN1C2CCC1C(CCCc1ccccc1)C(c1ccccc1)C2 (stereo not given) | 7.80 | – | – | – | 7.37 | – | – | – |
| COC(=O)[C@@H]1C2CC[C@H](C[C@@H]1c1ccccc1)N2C (single isomer, unassigned) | 7.48 and 6.50 | – | – | – | 6.43 | – | – | – |
| COC(=O)CCC1C(c2ccccc2)CC2CCC1N2C (stereo not given) | 7.64 | – | – | – | – | – | 6.78 | – |
| COC(=O)/C=C/C1C(c2ccccc2)CC2CCC1N2C (stereo not given) | 7.66 | – | 14996 Counts 10min-1 | 12.8 µmol/kg | – | – | 6.91 | 4.74 µmol/kg |
| CN1C2CCC1C(CCCO)C(c1ccccc1)C2 (stereo not given) | 7.96 | 12 µmol/kg | 20820 Counts 10min-1 | 12.9 µmol/kg | 7.19 | – | – | – |
| COC(=O)[C@H]1[C@@H](OC(=O)c2ccccc2)C[C@@H]2CC[C@H]1N2C [COCAINE] | – | 20.8 µmol/kg | 12518 Counts 10min-1 | 8.74 µmol/kg | – | – | – | – |
